Sampled rows, rich in hits. Any-hit rate of the full collection: about 2.8%.
ARFGAP1 inh – inhibitors of rat ARFGAP1. Q62848. Arfgap1-stimulated ARF1 GTP hydrolysis, GDP FP detection. inhibition, % at 16.5 µM. actives 0.26% (n = 360,000);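 active = inhibition above a per-plate limit, mean inhibition of low control wells plus 3 SD, cut at about 25% in these data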
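Material: rat Arfgap1 GAP domain (His6, aa 1-136), purified enzyme. Also added: human ARF1(Δ1-17)-GTP substrate. Compound dosing: 16.5 µM single point, 1.26% DMSO. Timing: enzyme reaction 120 min at 25 °C after 20 min preincubation. Signal: GDP detection by fluorescence polarization. Read-out basis: percent inhibition of GAP-stimulated GDP formation, scaled between DMSO and no-Arfgap1 medians.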
PAFAH2 inh – PAFAH2 (human) inhibition; actives 0.99% (n = 340,000); recombinant PAFAH2, FP-rhodamine activity probe, fluorescence polarization; inhibition, % at 3.39 µM; Q99487;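 active = inhibition above the mean over all tested compounds plus 3 SD, cut at about 30% in these data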;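 also: inhibitors block probe labeling of enzyme so polarization drops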
PAFAH1B2 FP inh – blocks human PAF acetylhydrolase 1b catalytic subunit 2. P68402. actives 1.2% (n = 340,000). recombinant PAFAH1B2, FP-rhodamine activity probe, fluorescence polarization. inhibition, % at 3.39 µM;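 active = inhibition above the mean of all tested compounds plus 3 SD, cut at about 24% in these data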
Target sequence (P68402 whole entry, looked up): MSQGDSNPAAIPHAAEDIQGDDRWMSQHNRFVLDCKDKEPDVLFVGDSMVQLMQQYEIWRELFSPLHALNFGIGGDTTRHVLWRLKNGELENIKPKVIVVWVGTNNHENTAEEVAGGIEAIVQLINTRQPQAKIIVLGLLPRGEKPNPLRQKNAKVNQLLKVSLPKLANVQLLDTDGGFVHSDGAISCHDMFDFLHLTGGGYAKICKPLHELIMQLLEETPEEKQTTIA
ASAP1 inh – blocks human ASAP1-stimulated Arf1 GTP hydrolysis | AID 624377 | inhibition, % at 16.5 µM | Q9ULH1 | actives 0.19% (n = 360,000) | GDP FP detection; in the data active = inhibition above about 25%
PAFAH1B3 FP inh – blocks human PAF acetylhydrolase 1B catalytic subunit 3; Q15102; recombinant PAFAH1B3, FP-rhodamine probe, fluorescence polarization; inhibition, % at 3.39 µM; actives 0.28% (n = 340,000);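 active = inhibition above the screen-wide average of all tested compounds plus 3 SD, cut at about 25% in these data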
Target sequence (Q15102 whole entry, looked up): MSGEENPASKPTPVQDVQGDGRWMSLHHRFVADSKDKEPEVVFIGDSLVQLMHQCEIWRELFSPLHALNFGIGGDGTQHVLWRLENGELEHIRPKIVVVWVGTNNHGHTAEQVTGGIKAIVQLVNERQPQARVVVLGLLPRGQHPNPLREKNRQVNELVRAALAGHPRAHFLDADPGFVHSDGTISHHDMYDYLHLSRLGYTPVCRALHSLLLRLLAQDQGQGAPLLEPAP
pPAFAH FP inh – pPAFAH (human) enzyme inhibition; inhibition, % at 3.39 µM; recombinant pPAFAH, FP-rhodamine probe fluorescence polarization; Q13093; AID 463082; actives 1.5% (n = 330,000);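 active = inhibition above the mean inhibition across the screen plus 3 SD, cut at about 25% in these data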;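 also: inhibitors block binding of the rhodamine activity-based probe so polarization drops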
PAFAH2 confirm – confirmation of human PAFAH2 inhibitors. shares compounds with PAFAH2 inh. actives 65% (n = 2,300). inhibition, % at 3.39 µM. recombinant PAFAH2, FP-rhodamine activity probe, fluorescence polarization;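 active = mean inhibition over three repeats above a set limit taken from the earlier primary screen, cut at about 30% in these data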;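 also: inhibitor blocks binding of rhodamine activity probe so polarization falls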
Numbers stand for hits; i = inactive; nt = not tested or not shown.

SMILES	ARFGAP1 inh	PAFAH2 inh	PAFAH1B2 FP inh	ASAP1 inh	PAFAH1B3 FP inh	pPAFAH FP inh	PAFAH2 confirm
O=C(COC(=O)c1ccc(O)cc1)NC(c1ccccc1)c1ccccc1	i	46.0	i	i	i	i	36.4
O=C(Nc1ccccc1Cc1ccccc1)c1ccccc1NS(=O)(=O)c1ccc(Cl)s1	i	i	i	i	i	i	nt
CC(=O)Nc1cc(C(=O)OCC(=O)c2ccc(Cl)cc2Cl)ccc1C	i	34.5	i	i	i	i	i
C[C@H](NC(=O)[C@@H]1CCCN1C(=O)OC(C)(C)C)c1ccccc1	i	nt	nt	i	nt	nt	nt
CC1Cc2[nH]c(=S)[nH]c(=O)c2C(C)O1 (centres undefined)	i	nt	nt	i	nt	nt	nt
c1csc(-c2nc3c4ccccc4c4ccccc4c3[nH]2)c1	i	i	i	i	i	i	nt
O=C(COC(=O)C1CC2C=CC1C2)Nc1ccc([N+](=O)[O-])cc1 (centres undefined)	i	57	i	i	i	i	54
Cc1cc(C(=O)OCC(=O)NC(C)c2ccccc2)c(C)o1 (centres undefined)	i	32	i	i	i	i	i
NC(Cc1ccc(Cl)cc1)c1csc(Nc2cc(NCCCO)ncn2)n1 (centres undefined)	i	nt	nt	i	nt	nt	nt
COc1cc2c(cc1OC)-c1cc(N3CCc4ccccc43)nc(=O)n1CC2	i	52.6	i	i	i	i	40.6
O=C(Nc1ccc(O)cc1C(=O)O)c1cccc(Br)c1	i	37.6	i	i	i	i	i
Cc1ccc(CN2C(=O)CSC2c2ccccc2F)cc1 (centres undefined)	i	i	i	i	i	i	nt
Cc1ccc(-c2[nH]ncc2/C=N/n2c(COc3ccccc3)nc3ccccc3c2=O)cc1	i	i	i	i	i	i	nt
Cc1ccc(N=C(NOC(=O)c2ccccc2)c2nonc2N)c(C)c1	i	67.8	i	i	i	i	67.3
Cc1ccc(C(=O)OCC(=O)NC(C)c2ccccc2)cc1C (centres undefined)	i	75	i	i	i	i	63
O=C(COC(=O)/C=C/c1ccc(S(=O)(=O)N2CCOCC2)cc1)NCc1ccc(F)cc1	i	38.7	i	i	i	i	34.5
Cc1ccn(C(=O)c2ccc(NC(=O)C3CCCCC3)cc2)n1	i	33	i	i	i	i	45
Cc1c(NS(=O)(=O)c2cccc(C(=O)NCc3ccco3)c2)c(=O)n(-c2ccccc2)n1C	i	i	i	i	i	nt	nt
Cc1ccc(NC(=O)COC(=O)c2ccc(OC(F)F)cc2)cc1S(=O)(=O)N1CCCCC1	i	51	i	i	i	nt	42
O=C1/C(=C/c2ccc(Br)cc2)Oc2cc(O)ccc21	i	i	i	i	i	i	nt
C#CCOc1coc(COC(=O)c2ccccc2)cc1=O	i	50.1	i	i	i	i	29.9
COC(=O)Nc1sc2c(c1C(N)=O)CCC(C)C2 (centres undefined)	i	i	i	i	i	i	nt
CC(C)c1ccc(/C=N/NC(=O)c2ccc(-n3cnnn3)cc2)cc1	i	i	i	i	i	nt	nt
C[C@@H]1CN([C@@H](C)CO)C(=O)CCCn2nncc2CO[C@H]1CN(C)C(=O)Cc1ccccc1	i	nt	nt	i	nt	nt	nt
Cc1cc(OCCCN2CCC(C(O)(c3ccccc3)c3ccccc3)CC2)ccc1Br	i	nt	nt	i	nt	nt	nt
O=C(COC(=O)C1C2CC3OC(=O)C1C3C2)Nc1ccccc1 (centres undefined)	i	75	i	i	i	i	66
O=C(CCCOC(=O)c1ccc(O)cc1)c1ccccc1	i	49.9	i	i	i	i	44.8
CC(=O)NC12CC3CC(C1)CC(C(=O)Nc1c(C)n(C)n(-c4ccccc4)c1=O)(C3)C2	i	i	i	i	i	i	nt
CSc1ccccc1NC(=O)COC(=O)c1ccc(O)cc1	i	54.1	i	i	i	i	37.8
O=C1C=CC(n2cc(F)c(=O)[nH]c2=O)O1 (centres undefined)	i	nt	nt	i	nt	nt	nt
